In article PMC5593424 (Bioorganic & medicinal chemistry letters, 2017):

Assays:
eIF4A [1] = target: T1, eIF4A (Homo sapiens, UniProt P60842); assay: fluorescence-dequenching eIF4A helicase assay; assay type: biochemical; conditions: 100 µM compound, relative to DMSO control, eIF4B and ATP
In short: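 RNA unwinding assay: a fluorescently labelled RNA strand is annealed to a template beside a black-hole quencher. Adding eIF4A, eIF4B and ATP releases the strand and dequenches the fluorophore. A large excess of blank template prevents reannealing. Test compounds used at 100 μM.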

[2] = system: MDA-MA-468 breast cancer cells; assay: MTT cytotoxicity, MDA-MA-468; assay type: cell-based; conditions: MDA-MA-468, MTT, 8-point dose response
In short: (§1)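 Cells exposed to an 8-point dose-response of test compound; viability read by MTT. Percent survival plotted against compound concentration on semi-log axes, and LD50 taken from that curve.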

A549 lung cancer cells = assay: MTT cytotoxicity, A549; assay type: cell-based; conditions: 8-point dose response
In short: as §1

DDX39A = DDX39A (Homo sapiens, UniProt O00148); assay: ATPase dose-response against DDX39A; assay type: biochemical; conditions: 8-point dose-response
Chain of DDX39A (O00148 whole entry, species assumed): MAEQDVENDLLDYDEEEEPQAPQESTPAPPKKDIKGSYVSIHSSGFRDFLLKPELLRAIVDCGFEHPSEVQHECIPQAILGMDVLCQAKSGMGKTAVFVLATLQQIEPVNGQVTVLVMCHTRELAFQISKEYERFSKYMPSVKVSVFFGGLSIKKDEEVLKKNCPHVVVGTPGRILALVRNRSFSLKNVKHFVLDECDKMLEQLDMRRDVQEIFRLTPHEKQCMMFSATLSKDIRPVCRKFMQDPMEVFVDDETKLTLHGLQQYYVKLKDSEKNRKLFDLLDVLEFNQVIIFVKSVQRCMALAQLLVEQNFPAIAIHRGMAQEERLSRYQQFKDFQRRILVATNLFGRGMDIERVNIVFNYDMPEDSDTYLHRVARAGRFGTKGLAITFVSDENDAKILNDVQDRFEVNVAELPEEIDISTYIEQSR

NCI-60 panel = conditions: cited from earlier work
eIF4A [3] = target: T1, eIF4A; assay: malachite green eIF4A ATPase assay; assay type: biochemical; conditions: for inhibition of eIF4A ATPase activity (IC50): 8-point dose-response, 500 nM eIF4A, 250 µM ATP
[4] = cited from earlier work

T1 sequence (P60842 whole entry): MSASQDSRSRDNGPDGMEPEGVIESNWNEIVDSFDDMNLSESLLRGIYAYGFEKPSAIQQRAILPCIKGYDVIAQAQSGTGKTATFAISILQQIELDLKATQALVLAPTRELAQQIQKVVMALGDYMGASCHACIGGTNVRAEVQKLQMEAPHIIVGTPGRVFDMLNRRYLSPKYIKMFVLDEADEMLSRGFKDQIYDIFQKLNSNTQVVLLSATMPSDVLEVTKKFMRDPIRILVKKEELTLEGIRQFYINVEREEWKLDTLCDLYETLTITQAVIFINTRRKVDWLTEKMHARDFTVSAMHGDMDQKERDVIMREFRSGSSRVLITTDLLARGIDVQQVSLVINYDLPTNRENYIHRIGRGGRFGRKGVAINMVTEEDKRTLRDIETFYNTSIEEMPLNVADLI

| Compound | inhibition of eIF4A helicase activity (eIF4A [1]) | LD50 [2] | LD50 (A549 lung cancer cells) | inhibition of DDX39A (DDX39A) | activity against the NCI-60 panel (NCI-60 panel) | inhibition of eIF4A ATPase activity (IC50) (eIF4A [3]) | Ki (eIF4A [3]) | antibiotic activity [4] |
| --- | --- | --- | --- | --- | --- | --- | --- | --- |
| C[C@H]1C[C@@]2(O[C@H]3C[C@H]4[C@@H]5CC[C@H]6C[C@H](O)CC[C@]6(C)[C@H]5[C@@H](O)C[C@]4(C)[C@H]3[C@@]2(C)O)OC1(C)C [Compound 3, hippuristanol, reference compound] | near complete inhibition |  |  |  |  |  |  |  |
| CC(C)=C[C@@H]1C[C@H](C)c2c(O)cc(C)c3c2C1=C(C)C(=O)C3=O [Compound 1, elisabatin A] |  | 35.2 µM | 40.2 µM | modest inhibition | only modest activity | single-digit |  |  |
| C=C1CC[C@@](C)(c2cc(Br)c(C)cc2O)[C@H]1C [Compound 2, allolaurinterol] | near complete inhibition | 31.7 µM | 41.4 µM |  |  | single-digit | 3.86 µM | antibiotic activity |
